Screening results: PubChem BioAssay, Broad Institute
Casp6 inh: inhibitors of human caspase-6. 350,000 compounds, 0.53% hits. inhibition, % at 12.5 µM. purified caspase-6, Z-VEID-R110 cleavage fluorescence. P55212;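 active = mean inhibition across replicates at least about 35%, with every replicate also reaching that limit, limit read from the data; inconclusive = only one of the two criteria met; inactive = neither criterion met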;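 also: 0% = median of neutral control wells and 100% = no fluorescence left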
Target sequence (P55212 24-179 limits assumed): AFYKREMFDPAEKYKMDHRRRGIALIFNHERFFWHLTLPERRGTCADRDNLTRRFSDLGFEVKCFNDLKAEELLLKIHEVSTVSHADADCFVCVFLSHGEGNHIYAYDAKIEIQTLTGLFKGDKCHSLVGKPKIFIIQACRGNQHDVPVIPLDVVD
Target sequence (P55212 194-293 limits assumed): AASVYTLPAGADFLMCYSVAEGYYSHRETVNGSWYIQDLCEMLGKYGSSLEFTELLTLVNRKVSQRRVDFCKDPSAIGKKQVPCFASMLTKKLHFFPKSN
Xi reactivation: activators of X-chromosome reactivation in mouse fibroblasts | AID 743238 | activation, % at 7.58 µM | 360,000 compounds, 0.055% hits | XiGFP mouse fibroblasts, % GFP-positive cells imaging, 3 d; cells co-treated with 5-aza-dC sensitizer; scaled so ellipticine positive control = 100%;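 active = mean normalized replicate activation at least 10% and every replicate at or above 10%; inconclusive = only one of the two criteria met; inactive = mean below 10% and not all replicates reach 10%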;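 also: 0% = median of on-plate neutral control wells and 100% = ellipticine 6 µM median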
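Material: XiGFP fibroblasts, SV40-immortalized; Buffer or medium: DMEM containing 5-aza-dC; Compound dosing: single point; Times: 3 days compound exposure.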
esBAF inh: inhibitors of esBAF chromatin remodeling in mouse ES cells. 350,000 compounds, 2% hits. Bmi1-luciferase knock-in reporter, 24 h; 100% = twice the neutral-well signal. reporter increase, % at 12.5 µM. AID 602393; in the data active = activation above about 40%; inconclusive = no clear call, values can overlap the other calls;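 also: 0% = median of the plate's neutral control wells and 100% = double that signal; a rise in the Bmi1 reporter signal indicates esBAF inhibition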
Wnt bcat act: activators of Wnt/beta-catenin signaling | 300,000 compounds, 1.2% hits | activation, % at 9.35 µM | Wnt/beta-catenin reporter cell assay, activator, plate reader; in the data active = activation above about 30%, passing the limit was not always enough; inconclusive = no clear call, values can overlap the other calls;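 also: 0% = neutral control wells and 100% = positive control wells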
MITF act: MITF TRPM1 promoter activation in melanoma cells | activation, % at 12.5 µM | SK-MEL-5 TRPM1-promoter luciferase, 24 h; % of positive control, neutral wells = 0 | 300,000 compounds, 0.75% hits;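 active = mean activation of at least 80% with every replicate also reaching 80%; inconclusive = mean reaches 80% but some replicate falls short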;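 also: 0% = neutral control wells and 100% = parthenolide positive control wells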
NSD2 HMT inh: NSD2 (human) methyltransferase inhibition | O96028 | NSD2 peptide methylation, AlphaScreen, 120 min | inhibition, % at 12.5 µM | 310,000 compounds, 0.54% hits | AID 743445; in the data active = inhibition above about 50%
An asterisk follows results filed as active; ? = inconclusive; / = not tested or not shown. Compounds with a hit are over-represented: about 3% of the library has one in this group of screens.

SMILES | Casp6 inh | Xi reactivation | esBAF inh | Wnt bcat act | MITF act | NSD2 HMT inh
COc1ccc(N2CCN(C(=O)CN(C)S(=O)(=O)c3ccc4c(c3)c(=O)n(C)c(=O)n4C)CC2)cc1 | 0 | 0 | / | 0 | -3 | 3
CC(=O)N(C)C[C@@H]1Oc2ccc(N(C)C)cc2C(=O)N(C)C[C@@H]1C | / | 0 | / | / | / | /
CC(C)=NNc1ncnc2nc[nH]c12 | -3 | 0 | / | -4 | / | -6
NC(=O)c1ccccc1OCC(=O)Nc1ccc2c(c1)OCCO2 | -1 | 0 | ? | 22 | 96* | -1
COc1cccc(-c2ccc3c(c2)[C@@H]2[C@@H](CCN2S(=O)(=O)c2ccccc2OC)[C@@H](CO)N3)c1 | 3 | 0 | 0 | / | / | /
O=C(Nc1ccc(Nc2ccccc2)cc1)c1ccccc1F | 0 | 0 | 52* | -1 | / | 3
CCC(=O)Nc1ccc2c(c1)C(=O)N(C)C[C@H](OC)[C@H](C)CN(Cc1ccncc1)[C@H](C)CO2 | / | 0 | 0 | / | / | /
CC1CCc2c(sc(/N=C/N(C)C)c2C#N)C1 (configuration not stated) | 2 | 0 | / | 39* | 55 | 5
OCc1ccccc1OCCCOc1cccc2cccnc12 | 0 | 1 | 44* | 9 | 53 | 1
Cc1cc(C)c2nc(NCc3ccccc3O)sc2c1 | 8 | 0 | 45* | 16 | 95* | /
O=[N+]([O-])c1c(Nc2ccccc2O)cc(Cl)c2nonc12 | 8 | 1 | -32 | -8 | -106 | 1
S=c1[nH]nc(-c2ccccc2)n1/N=C/C=C/c1ccco1 | 13 | 0 | / | 1 | -3 | 6
CC(C)CN1C(=O)c2ccc(NC(=O)c3ccco3)cc2C1=O | 1 | 0 | / | 13 | 36 | -5
Cn1c(CCNC(=O)c2cc(COc3ccc(F)c(F)c3)on2)nc2ccccc21 | 1 | 0 | 39 | -1 | 13 | -2
O=C(c1ccc2c(c1)OCO2)N1CC(=O)N2[C@H](CO)[C@@H](c3ccc(C#CCC4CCCC4)cc3)[C@H]2C1 | 1 | 0 | / | / | / | /
COc1ccc2c(c1)c(/C=N/Nc1nc3ccccc3[nH]1)c(C)n2C | -2 | 17* | / | 57* | / | 3
N/C(=N\OC(=O)COc1ccc2ccccc2c1)c1ccccn1 | / | / | 103* | 36* | 56 | /
COc1ccc(N2Cc3ccccc3C2=O)cc1 | 3 | 0 | -14 | 11 | 11 | -2
O=C(NC1CCCCC1)N1CC(=O)N2[C@H](C1)[C@H](c1ccc(/C=C/c3ccccc3)cc1)[C@@H]2CO | 3 | 0 | / | / | / | /
Brc1ccc(-c2noc(CCc3ccccc3)n2)cc1 | / | / | 18 | 2 | 20 | -5
COc1ccc(N=CC2=C(O)CC(C)(C)CC2=O)cc1 | / | / | 49* | / | 32 | -1
S=C(Nc1ccc2nsnc2c1)N1CCCCCC1 | 56* | 0 | / | 9 | 94* | 153*
COc1cc(/C=N/N(C)c2ccccc2)cc(Cl)c1O | / | / | 50* | 9 | 24 | 7
O=C(N/N=C/c1cc(Br)c(O)c(Br)c1O)c1cccnc1 | 40* | 0 | -1 | -2 | -6 | 17
C[C@@H]1CN(C)C(=O)c2cc(N)ccc2O[C@@H]1CN(C)S(C)(=O)=O | / | 1 | / | / | / | /
CCOc1ccc(CCNC(=O)COC(=O)c2cccc(N(C)C)c2)cc1OCC | -1 | 1 | 54* | 51* | 44 | 0
CSc1ccccc1NC(=O)c1cc2ncc(Br)cn2n1 | 16 | 3 | 55* | 35* | 73 | 8
C/C=C/c1ccc([C@H]2[C@@H](CO)N(Cc3cncnc3)C23CN(C(C)=O)C3)cc1 | 3 | 0 | / | / | / | /
CCCCn1c(SC(C)C(=O)c2ccc(OC)cc2)nc2cc(S(N)(=O)=O)ccc21 (configuration not stated) | / | / | -5 | / | 3 | 2
CCOc1ccc2oc(C(=O)Nc3ccc(C)cn3)c(C)c2c1 | -5 | 0 | 85* | 21 | / | -1
